From ChEMBL document CHEMBL4330069, “Boosting the efficacy of anti-MRSA β-lactam antibiotics via an easily accessible, non-cytotoxic and orally bioavailable FtsZ inhibitor” (Eur J Med Chem, 2019)
≈ marks a conversion by molar mass, not a printed value.

Columns and labels:
Assay type in all cases: functional
Staphylococcus aureus [1] = assay: Antibacterial activity against Staphylococcus aureus ATCC 29213 by broth microdilution assay
Procedure, shortened: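 Broth microdilution per CLSI guidelines; compounds dissolved in DMSO; single agents tested; growth inhibition read by eye; run in duplicate (table footnote states at least triplicates).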

Staphylococcus aureus [2] = assay: Antibacterial activity against multidrug-resistant Staphylococcus aureus isolate 2490 by broth microdilution assay
Procedure, shortened: (§1)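 Broth microdilution MIC per CLSI guidelines against clinical MRSA isolates, for β-lactams and test compound alone and in combination. Compounds were dissolved in DMSO. Growth was read by eye, in duplicate. FIC index = FIC(compound) + FIC(drug); synergy defined as FIC index ≤0.5.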

Staphylococcus aureus [3] = assay: Antibacterial activity against multidrug-resistant Staphylococcus aureus isolate 2901 by broth microdilution assay; procedure, shortened: as §1
Staphylococcus aureus [4] = assay: Antibacterial activity against multidrug-resistant Staphylococcus aureus isolate 3267 by broth microdilution assay; procedure, shortened: as §1
Staphylococcus aureus [5] = assay: Synergistic antibacterial activity against multidrug-resistant Staphylococcus aureus isolate 3411 in presence of amoxicillin by broth microdilution assay
Procedure, shortened: (§2)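 CLSI broth microdilution on clinical MRSA isolates. MICs were measured for the β-lactam alone, the test agent alone and the two combined. Compounds were dissolved in DMSO, and growth inhibition was scored by eye. FIC index is the sum, over both agents, of MIC in combination divided by MIC alone. An FIC index ≤0.5 was taken as synergy.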

Staphylococcus aureus [6] = assay: Synergistic antibacterial activity against multidrug-resistant Staphylococcus aureus isolate 2919 in presence of amoxicillin by broth microdilution assay; procedure, shortened: as §2
Staphylococcus aureus [7] = assay: Synergistic antibacterial activity against multidrug-resistant Staphylococcus aureus isolate 85 in presence of amoxicillin by broth microdilution assay
Staphylococcus aureus [8] = assay: Synergistic antibacterial activity against multidrug-resistant Staphylococcus aureus isolate 254 in presence of methicillin by broth microdilution assay; procedure, shortened: as §2
Staphylococcus aureus [9] = assay: Synergistic antibacterial activity against multidrug-resistant Staphylococcus aureus isolate 3332 in presence of methicillin by broth microdilution assay; procedure, shortened: as §2
Staphylococcus aureus [10] = assay: Synergistic antibacterial activity against multidrug-resistant Staphylococcus aureus isolate 1402 in presence of methicillin by broth microdilution assay
Procedure, shortened: (§3)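 Clinical MRSA isolate panel; compound and β-lactam tested alone and in combination by CLSI broth microdilution, compounds dissolved in DMSO, growth inhibition scored by eye, run in duplicate. FIC index = FIC(compound) + FIC(drug), each the MIC in combination divided by the MIC alone; an index ≤ 0.5 was called synergy.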

Staphylococcus aureus [11] = assay: Synergistic antibacterial activity against multidrug-resistant Staphylococcus aureus isolate 358 in presence of methicillin by broth microdilution assay
Staphylococcus aureus [12] = assay: Synergistic antibacterial activity against multidrug-resistant Staphylococcus aureus isolate 2973 in presence of methicillin by broth microdilution assay; procedure, shortened: as §2
Staphylococcus aureus [13] = assay: Synergistic antibacterial activity against multidrug-resistant Staphylococcus aureus isolate 231 in presence of cloxacillin by broth microdilution assay; procedure, shortened: as §3
Staphylococcus aureus [14] = assay: Synergistic antibacterial activity against multidrug-resistant Staphylococcus aureus isolate 757 in presence of cloxacillin by broth microdilution assay
Staphylococcus aureus [15] = assay: Synergistic antibacterial activity against multidrug-resistant Staphylococcus aureus isolate 1749 in presence of cloxacillin by broth microdilution assay; procedure, shortened: as §3
Staphylococcus aureus [16] = assay: Synergistic antibacterial activity against multidrug-resistant Staphylococcus aureus isolate 1402 in presence of cloxacillin by broth microdilution assay; procedure, shortened: as §3
Staphylococcus aureus [17] = assay: Synergistic antibacterial activity against multidrug-resistant Staphylococcus aureus isolate 3580 in presence of cloxacillin by broth microdilution assay
Staphylococcus aureus [18] = assay: Synergistic antibacterial activity against multidrug-resistant Staphylococcus aureus isolate 1717 in presence of cefuroxime by broth microdilution assay; procedure, shortened: as §3
Staphylococcus aureus [19] = assay: Synergistic antibacterial activity against multidrug-resistant Staphylococcus aureus isolate 1449 in presence of cefuroxime by broth microdilution assay; procedure, shortened: as §3
Staphylococcus aureus [20] = assay: Synergistic antibacterial activity against multidrug-resistant Staphylococcus aureus isolate 1402 in presence of meropenem by broth microdilution assay; procedure, shortened: as §3
Staphylococcus aureus [21] = assay: Synergistic antibacterial activity against multidrug-resistant Staphylococcus aureus isolate 2728 in presence of meropenem by broth microdilution assay; procedure, shortened: as §2
Staphylococcus aureus [22] = assay: Synergistic antibacterial activity against multidrug-resistant Staphylococcus aureus isolate 1717 in presence of meropenem by broth microdilution assay; procedure, shortened: as §3
Staphylococcus aureus [23] = assay: Synergistic antibacterial activity against multidrug-resistant Staphylococcus aureus isolate 2224 in presence of meropenem by broth microdilution assay; procedure, shortened: as §3
Staphylococcus aureus [24] = assay: Synergistic antibacterial activity against multidrug-resistant Staphylococcus aureus isolate 774 in presence of meropenem by broth microdilution assay
Staphylococcus aureus [25] = assay: Synergistic antibacterial activity against multidrug-resistant Staphylococcus aureus isolate 254 assessed as fractional Inhibitory concentration index in presence of amoxicillin by broth microdilution assay
Staphylococcus aureus [26] = assay: Synergistic antibacterial activity against multidrug-resistant Staphylococcus aureus isolate 231 assessed as fractional Inhibitory concentration index in presence of amoxicillin by broth microdilution assay
Procedure, shortened: (§4)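 CLSI broth microdilution run on clinical MRSA isolates with each β-lactam alone, the test agent alone, and the two combined; agents dissolved in DMSO. Growth inhibition was read by eye. FIC index = FIC(compound) + FIC(β-lactam), where each FIC is the MIC in combination divided by the MIC alone. An index ≤0.5 was taken as synergy.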

Staphylococcus aureus [27] = assay: Synergistic antibacterial activity against multidrug-resistant Staphylococcus aureus isolate 256 assessed as fractional Inhibitory concentration index in presence of amoxicillin by broth microdilution assay
Staphylococcus aureus [28] = assay: Synergistic antibacterial activity against multidrug-resistant Staphylococcus aureus isolate 2728 assessed as fractional Inhibitory concentration index in presence of amoxicillin by broth microdilution assay
Staphylococcus aureus [29] = assay: Synergistic antibacterial activity against multidrug-resistant Staphylococcus aureus isolate 2919 assessed as fractional Inhibitory concentration index in presence of methicillin by broth microdilution assay
Staphylococcus aureus [30] = assay: Synergistic antibacterial activity against multidrug-resistant Staphylococcus aureus isolate 417 assessed as fractional Inhibitory concentration index in presence of cloxacillin by broth microdilution assay
Staphylococcus aureus [31] = assay: Synergistic antibacterial activity against multidrug-resistant Staphylococcus aureus isolate 1449 assessed as fractional Inhibitory concentration index in presence of cloxacillin by broth microdilution assay; procedure, shortened: as §4
Staphylococcus aureus [32] = assay: Synergistic antibacterial activity against multidrug-resistant Staphylococcus aureus isolate 2490 assessed as fractional Inhibitory concentration index in presence of cefuroxime by broth microdilution assay; procedure, shortened: as §4
Staphylococcus aureus [33] = assay: Synergistic antibacterial activity against multidrug-resistant Staphylococcus aureus isolate 2224 assessed as fractional Inhibitory concentration index in presence of cefuroxime by broth microdilution assay; procedure, shortened: as §4
Staphylococcus aureus [34] = assay: Synergistic antibacterial activity against multidrug-resistant Staphylococcus aureus isolate 3580 assessed as fractional Inhibitory concentration index in presence of cefuroxime by broth microdilution assay
Staphylococcus aureus [35] = assay: Synergistic antibacterial activity against multidrug-resistant Staphylococcus aureus isolate 2973 assessed as fractional Inhibitory concentration index in presence of cefuroxime by broth microdilution assay
Staphylococcus aureus [36] = assay: Synergistic antibacterial activity against multidrug-resistant Staphylococcus aureus isolate 85 assessed as fractional Inhibitory concentration index in presence of cefuroxime by broth microdilution assay
Staphylococcus aureus [37] = assay: Synergistic antibacterial activity against multidrug-resistant Staphylococcus aureus isolate 254 assessed as fractional Inhibitory concentration index in presence of meropenem by broth microdilution assay
Staphylococcus aureus [38] = assay: Synergistic antibacterial activity against multidrug-resistant Staphylococcus aureus isolate 2895 assessed as fractional Inhibitory concentration index in presence of meropenem by broth microdilution assay

## CCCCCCCCCNc1ccc(F)c(C(N)=O)c1F
Staphylococcus aureus [1]
  MIC: 3.1 µM (≈ 0.925 µg/mL)
Staphylococcus aureus [2]
  MIC: 16 µg/mL (≈ 53.6 µM)
Staphylococcus aureus [3]
  MIC: 512 µg/mL (≈ 1720 µM)
Staphylococcus aureus [4]
  MIC: 1020 µg/mL (≈ 3430 µM)
Staphylococcus aureus [5]
  MIC: 4 µg/mL
Staphylococcus aureus [6]
  MIC: 8 µg/mL
Staphylococcus aureus [7]
  MIC: 8 µg/mL
Staphylococcus aureus [8]
  MIC: 4 µg/mL
Staphylococcus aureus [9]
  MIC: 4 µg/mL
Staphylococcus aureus [10]
  MIC: 2 µg/mL
Staphylococcus aureus [11]
  MIC: 2 µg/mL
Staphylococcus aureus [12]
  MIC: 4 µg/mL
Staphylococcus aureus [13]
  MIC: 2 µg/mL
Staphylococcus aureus [14]
  MIC: 1 µg/mL
Staphylococcus aureus [15]
  MIC: 0.5 µg/mL
Staphylococcus aureus [16]
  MIC: 1 µg/mL
Staphylococcus aureus [17]
  MIC: 1 µg/mL
Staphylococcus aureus [18]
  MIC: 2 µg/mL
Staphylococcus aureus [19]
  MIC: 2 µg/mL
Staphylococcus aureus [20]
  MIC: 4 µg/mL
Staphylococcus aureus [21]
  MIC: 4 µg/mL
Staphylococcus aureus [22]
  MIC: 2 µg/mL
Staphylococcus aureus [23]
  MIC: 8 µg/mL
Staphylococcus aureus [24]
  MIC: 4 µg/mL
Staphylococcus aureus [25]
  fractional inhibitory concentration index (FICI): 0.6
Staphylococcus aureus [26]
  fractional inhibitory concentration index (FICI): 0.5
Staphylococcus aureus [27]
  fractional inhibitory concentration index (FICI): 0.1
Staphylococcus aureus [28]
  fractional inhibitory concentration index (FICI): 0.1
Staphylococcus aureus [29]
  fractional inhibitory concentration index (FICI): 0.4
Staphylococcus aureus [30]
  fractional inhibitory concentration index (FICI): 0.1
Staphylococcus aureus [31]
  fractional inhibitory concentration index (FICI): 0.6
Staphylococcus aureus [32]
  fractional inhibitory concentration index (FICI): 0.2
Staphylococcus aureus [33]
  fractional inhibitory concentration index (FICI): 0.3
Staphylococcus aureus [34]
  fractional inhibitory concentration index (FICI): 0.1
Staphylococcus aureus [35]
  fractional inhibitory concentration index (FICI): 0.5
Staphylococcus aureus [36]
  fractional inhibitory concentration index (FICI): 0.3
Staphylococcus aureus [37]
  fractional inhibitory concentration index (FICI): 1.5
Staphylococcus aureus [38]
  fractional inhibitory concentration index (FICI): 2.1
